ChEMBL document CHEMBL3817776, “Discovery and Structure-Activity Relationships of the Neoseptins: A New Class of Toll-like Receptor-4 (TLR4) Agonists” (J Med Chem, 2016)
The source made the active and inactive calls. No rule for the calls is given here.

Experiments:
[1] = target: T1, Toll-like receptor 4 (Mus musculus) (UniProt Q9QUK6); assay: Agonist activity at TLR4 in C57BL/6J mouse macrophages assessed as stimulation of TNFalpha release at 50 uM after 4 hrs by ELISA
T1 sequence (whole entry): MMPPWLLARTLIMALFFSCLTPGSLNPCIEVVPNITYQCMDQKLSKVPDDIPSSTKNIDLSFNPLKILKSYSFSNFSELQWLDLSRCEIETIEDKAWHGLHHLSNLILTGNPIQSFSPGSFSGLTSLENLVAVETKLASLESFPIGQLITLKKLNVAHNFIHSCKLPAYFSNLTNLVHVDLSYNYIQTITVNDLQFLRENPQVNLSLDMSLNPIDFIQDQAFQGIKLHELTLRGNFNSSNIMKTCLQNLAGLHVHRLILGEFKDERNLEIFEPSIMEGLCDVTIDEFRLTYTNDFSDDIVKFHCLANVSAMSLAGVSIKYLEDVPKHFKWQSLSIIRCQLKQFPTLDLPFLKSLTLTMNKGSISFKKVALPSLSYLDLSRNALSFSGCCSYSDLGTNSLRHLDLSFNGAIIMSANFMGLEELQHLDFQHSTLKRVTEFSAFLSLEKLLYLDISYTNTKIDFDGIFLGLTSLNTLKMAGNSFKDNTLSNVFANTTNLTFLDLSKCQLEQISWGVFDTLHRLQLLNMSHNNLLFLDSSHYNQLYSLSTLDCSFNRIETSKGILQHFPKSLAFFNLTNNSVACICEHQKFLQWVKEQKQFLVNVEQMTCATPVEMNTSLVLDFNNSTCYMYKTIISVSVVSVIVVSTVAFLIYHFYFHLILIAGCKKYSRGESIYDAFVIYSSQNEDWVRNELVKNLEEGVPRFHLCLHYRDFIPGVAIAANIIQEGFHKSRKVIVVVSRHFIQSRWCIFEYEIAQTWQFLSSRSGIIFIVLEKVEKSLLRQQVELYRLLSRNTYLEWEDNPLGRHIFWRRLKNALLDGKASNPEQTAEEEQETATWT
Summary of the method: (§1)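 Peritoneal macrophages from wild-type C57BL/6J mice, collected by PBS lavage and cultured in DMEM/10% FBS at 37 °C, 5% CO2. Seeded at 1 × 10^5 cells/well and treated 4 h with compound in DMSO (0.5% final) beside ultra-pure LPS and DMSO controls. Supernatant TNF-α measured by ELISA; mean of triplicates.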

Toll-like receptor 4 = target: T2, Toll-like receptor 4 (Mus musculus, UniProt Q9QUK6); assay: (§2) Agonist activity at TLR4 in C57BL/6J mouse macrophages assessed as stimulation of TNFalpha release after 4 hrs by ELISA; summary of the method: as §1
T2 sequence (Q9QUK6 whole entry): T1 sequence (whole entry)

[2] = target: T1, Toll-like receptor 4 (Mus musculus); assay: as §2; summary of the method: as §1

Structure (SMILES) | Activity [1] | EC50 (Toll-like receptor 4) [µM] | Activity [2]
CCCCCCCCCCNC(=O)[C@H](CCc1ccccc1)NC(=O)c1ccc(N)c(CCc2ccc(O)cc2)c1 | inactive | – | –
CN(C(=O)c1ccc(N)c(CCc2ccc(O)cc2)c1)[C@@H](CCc1ccccc1)C(=O)OC(C)(C)C | inactive | – | –
CC(C)(C)OC(=O)[C@@H](N)Cc1ccccc1 | inactive | – | –
N[C@@H](Cc1ccc2ccccc2c1)C(=O)Nc1ccc(C(=O)N[C@@H](CCc2ccccc2)C(=O)O)cc1OCCc1ccc(O)cc1 | Active | – | –
COc1ccc(CC[C@H](NC(=O)c2ccc(N)c(CCc3ccc(O)cc3)c2)C(=O)OC(C)(C)C)cc1 | Active | 22.2 | –
CCCCCCCNC(=O)[C@H](CCc1ccccc1)NC(=O)c1ccc(N)c(CCc2ccc(O)cc2)c1 | inactive | – | –
NC(=O)[C@H](CCc1ccccc1)NC(=O)c1ccc(N)c(CCc2ccc(O)cc2)c1 | inactive | – | –
COc1ccc(C[C@H](N)C(=O)Nc2ccc(C(=O)N[C@@H](CCc3ccccc3)C(=O)O)cc2OCCc2ccc(O)cc2)cc1 | Active | – | –
CCCCCCCCNC(=O)[C@H](CCc1ccccc1)NC(=O)c1ccc(N)c(CCc2ccc(O)cc2)c1 | inactive | – | –
CC(C)(C)OC(=O)[C@H](CCc1ccccc1)NC(=O)c1ccc(N)c(CCc2ccccc2O)c1 | inactive | – | –
CC(C)(C)OC(=O)[C@H](CCc1ccc(Cl)cc1)NC(=O)c1ccc(N)c(CCc2ccc(O)cc2)c1 | inactive | – | –
CC(C)(C)OC(=O)[C@H](CCc1ccc(N)cc1)NC(=O)c1ccc(N)c(CCc2ccc(O)cc2)c1 | inactive | – | –
Cc1ccc(CC[C@H](NC(=O)c2ccc(N)c(CCc3ccc(O)cc3)c2)C(=O)OC(C)(C)C)cc1 | Active | 21.6 | –
Nc1ccc(C(=O)N[C@@H](CCc2ccccc2)C(=O)O)cc1CCc1ccc(O)cc1 | inactive | – | –
Nc1ccc(C(=O)N[C@@H](CCc2ccccc2)C(=O)OC23CC4CC(CC(C4)C2)C3)cc1CCc1ccc(O)cc1 | inactive | – | –
CC(C)(C)OC(=O)[C@H](CCC1CCCCC1)NC(=O)c1ccc(N)c(CCc2ccc(O)cc2)c1 | Active | 29.5 | –
CSCC[C@H](N)C(=O)OC(C)(C)C | inactive | – | –
CC(C)(C)OC(=O)[C@H](CCc1ccccc1)NC(=O)c1ccc(N)c(CCc2ccccc2)c1 | inactive | – | –
CC[C@H](N)C(=O)OC(C)(C)C | Active | – | –
N[C@@H](Cc1ccccc1)C(=O)Nc1ccc(C(=O)N[C@@H](CCc2ccccc2)C(=O)O)cc1OCCc1ccc(O)cc1 | Active | – | –
CC(C)(C)OC(=O)[C@H](CCc1ccccc1)NCc1ccc(N)c(CCc2ccc(O)cc2)c1 | inactive | – | –
CCCCCCCCCNC(=O)[C@H](CCc1ccccc1)NC(=O)c1ccc(N)c(CCc2ccc(O)cc2)c1 | inactive | – | –
CC(C)C[C@H](N)C(=O)OC(C)(C)C | Active | – | –
CCCCCCNC(=O)[C@H](CCc1ccccc1)NC(=O)c1ccc(N)c(CCc2ccc(O)cc2)c1 | Active | – | –
CC(C)[C@H](N)C(=O)OC(C)(C)C | Active | – | –

Second part, the compound after the results:

Activity [1] | EC50 (Toll-like receptor 4) [µM] | Activity [2] | Structure (SMILES)
inactive | – | – | CC(C)(C)NC(=O)[C@H](CCc1ccccc1)NC(=O)c1ccc(N)c(CCc2ccc(O)cc2)c1
Active | – | – | CC(C)(C)OC(=O)[C@H](CCc1ccccc1)NC(=O)c1ccc(N)c(CCc2cccc(O)c2)c1
inactive | – | – | CC(C)(C)OC(=O)[C@H](CCc1ccccc1)NC(=O)c1cccc(OCCc2ccc(O)cc2)c1
inactive | – | – | C#CCC(C)(C)OC(=O)[C@H](CCc1ccccc1)NC(=O)c1ccc(N)c(CCc2ccc(O)cc2)c1
inactive | – | – | CC(C)(C)OC(=O)[C@H](CCc1ccccc1)NC(=O)c1ccc(N)c(OCCCCc2ccc(O)cc2)c1
inactive | – | – | CC(C)(C)OC(=O)[C@H](CCc1ccccc1)NC(=O)c1ccc(N)c(C#Cc2ccc(O)cc2)c1
Active | – | – | CC(C)(C)OC(=O)[C@H](CCc1ccccc1)NC(=O)c1cc(N)cc(CCc2ccc(O)cc2)c1
inactive | – | – | CC(C)(C)OC(=O)[C@H](CCCCc1ccccc1)NC(=O)c1ccc(N)c(CCc2ccc(O)cc2)c1
inactive | – | – | CC(C)(C)OC(=O)[C@H](CCc1ccccc1)NC(=O)c1ccc(N)c(OCCCc2ccc(O)cc2)c1
inactive | – | – | CC(C)OC(=O)[C@H](CCc1ccccc1)NC(=O)c1ccc(N)c(CCc2ccc(O)cc2)c1
inactive | – | – | CC(C)(C)OC(=O)[C@H](CCc1ccccc1)NC(=O)c1cccc(CCc2ccc(O)cc2)c1
inactive | – | – | CNc1ccc(C(=O)N[C@@H](CCc2ccccc2)C(=O)OC(C)(C)C)cc1CCc1ccc(O)cc1
inactive | – | – | CC(C)(C)OC(=O)[C@H](CCc1ccccc1)NC(=O)c1ccc([N+](=O)[O-])c(OCCc2ccc(O)cc2)c1
inactive | – | – | CC(=O)Nc1ccc(C(=O)N[C@@H](CCc2ccccc2)C(=O)OC(C)(C)C)cc1CCc1ccc(O)cc1
– | 20.7 | Dose-dependent effect | CC(C)(C)OC(=O)[C@H](CCc1ccccc1)NC(=O)c1ccc(N)c(OCCc2ccc(O)cc2)c1
Active | – | – | CC(C)(C)OC(=O)[C@H](CCc1ccccc1)NC(=O)c1ccc(N)c(OCCc2cccc(O)c2)c1
inactive | – | – | CC(C)(C)OC(=O)[C@H](CCc1ccccc1)NC(=O)c1ccc(N)c(OCCc2ccc(O)c(F)c2)c1
Active | – | – | CC(C)(C)OC(=O)[C@H](CCc1ccccc1)NC(=O)c1ccc(N)c(COc2ccc(O)cc2)c1

Activity [1] | EC50 (Toll-like receptor 4) [µM] | Activity [2] | Structure (SMILES)
Active | – | – | CCC(C)(C)OC(=O)[C@H](CCc1ccccc1)NC(=O)c1ccc(N)c(CCc2ccc(O)cc2)c1
inactive | – | – | CC(C)(C)OC(=O)[C@H](CCc1ccccc1)NC(=O)c1cc(CCc2ccc(O)cc2)ccc1N
Active | – | – | CC(C)(C)OC(=O)[C@H](CCc1ccc(F)cc1)NC(=O)c1ccc(N)c(CCc2ccc(O)cc2)c1
inactive | – | – | CC(C)(C)OC(=O)[C@H](CCCc1ccccc1)NC(=O)c1ccc(N)c(CCc2ccc(O)cc2)c1
inactive | – | – | COc1ccc(CCc2cc(C(=O)N[C@@H](CCc3ccccc3)C(=O)OC(C)(C)C)ccc2N)cc1
inactive | – | – | CC(C)(C)OC(=O)[C@H](CCc1ccccc1)NC(=O)c1ccc(N)c(Sc2ccc(O)cc2)c1
inactive | – | – | CC(C)(C)OC(=O)[C@H](CCc1ccccc1)NC(=S)c1ccc(N)c(CCc2ccc(O)cc2)c1
inactive | – | – | CN(C)c1ccc(C(=O)N[C@@H](CCc2ccccc2)C(=O)OC(C)(C)C)cc1CCc1ccc(O)cc1
inactive | – | – | CC(C)(C)OC(=O)[C@H](CCc1ccc(O)cc1)NC(=O)c1ccc(N)c(CCc2ccc(O)cc2)c1
inactive | – | – | CC(C)(C)OC(=O)[C@H](CCc1ccccc1)NC(=O)c1ccc(N)c(-c2ccc(O)cc2)c1
inactive | – | – | CC(C)(C)OC(=O)[C@H](CCc1ccccc1)NC(=O)c1ccc(N)c(OCCc2ccccc2)c1
inactive | – | – | CC(C)(C)OC(=O)[C@H](CCc1ccccc1)NC(=O)c1ccc(N)c(Cc2ccc(O)cc2)c1
Active | – | – | CC(C)(C)OC(=O)[C@H](CCc1ccccc1)NC(=O)c1ccc(N)c(CCCc2ccc(O)cc2)c1
inactive | – | – | Nc1ccc(C(=O)N[C@@H](CCc2ccccc2)C(=O)O)cc1OCCc1ccc(O)cc1
inactive | – | – | CC(C)(C)COC(=O)[C@H](CCc1ccccc1)NC(=O)c1ccc(N)c(CCc2ccc(O)cc2)c1
inactive | – | – | CC(C)(C)OC(=O)[C@H](CCc1ccccc1)NC(=O)c1ccc(N)c(Nc2ccc(O)cc2)c1
inactive | – | – | CC(C)(C)OC(=O)[C@H](CCc1ccccc1)NC(=O)c1ccc(N)c(OCCc2ccc(O)c(Cl)c2)c1
